Measured values reported in ChEMBL document CHEMBL1687824, “Overexpression of patA and patB, which encode ABC transporters, is associated with fluoroquinolone resistance in clinical isolates of Streptococcus pneumoniae” (2011).
Values after ≈ are worked out from the molar mass of the structure shown.

Key:
Streptococcus pneumoniae [1] = test: Antibacterial activity against Streptococcus pneumoniae M310 overexpressing patA, patB and inactivated patB with single mutation by standardized agar doubling dilution method in presence of 20 ug/ml reserpine efflux pump inhibitor; assay type: functional
Procedure, shortened: (§1)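 MICs determined by BSAC standardized agar doubling dilution. Strains were grown in brain heart infusion broth for 24 h at 37°C in 5% CO2. Inhibitor arms had reserpine at 20 μg/ml or sodium orthovanadate at 50 μM in the agar. Mutants were made by transforming magellan2 insertion amplimers into clinical isolates and selecting on spectinomycin 100 mg/liter, with a no-DNA spontaneous-mutation control.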

Streptococcus pneumoniae [2] = test: Antibacterial activity against fluoroquinolone-resistant Streptococcus pneumoniae M79 FQ-R overexpressing patA, patB by standardized agar doubling dilution method in presence of 20 ug/ml reserpine efflux pump inhibitor; assay type: functional
Procedure, shortened: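 Clinical S. pneumoniae isolates grown in BHI broth 24 h at 37°C in 5% CO2. MICs by agar doubling dilution per BSAC guidelines, alone or with efflux inhibitor reserpine (20 μg/ml) or sodium orthovanadate (50 μM). Synergy defined as ≥2-dilution MIC reduction in presence of inhibitor.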

Streptococcus pneumoniae [3] = test: Antibacterial activity against Streptococcus pneumoniae M310 overexpressing patA, patB and inactivated patB with single mutation by standardized agar doubling dilution method; assay type: functional; procedure, shortened: as §1
Streptococcus pneumoniae [4] = test: Antibacterial activity against Streptococcus pneumoniae M311 overexpressing patA, patB and inactivated patA with single mutation by standardized agar doubling dilution method in presence of 20 ug/ml reserpine efflux pump inhibitor; assay type: functional; procedure, shortened: as §1
Streptococcus pneumoniae [5] = test: Antibacterial activity against Streptococcus pneumoniae M55B overexpressing patA, patB and inactivated patB with single mutation by standardized agar doubling dilution method; assay type: functional
Procedure, shortened: (§2)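 MICs were determined by agar doubling dilution following BSAC guidelines, with no efflux inhibitor. Strains were grown in brain heart infusion broth for 24 h at 37°C in 5% CO2. Species identity was confirmed by Gram stain, optochin sensitivity and capsule test. Control strain R6 was tested alongside.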

Streptococcus pneumoniae [6] = test: Antibacterial activity against Streptococcus pneumoniae M306 overexpressing patA, patB and inactivated patB with single mutation by standardized agar doubling dilution method in presence of 50 uM sodium orthovanadate efflux pump inhibitor; assay type: functional; procedure, shortened: as §1
Streptococcus pneumoniae [7] = test: Antibacterial activity against Streptococcus pneumoniae M316 overexpressing patA, patB and inactivated patA with single mutation by standardized agar doubling dilution method in presence of 20 ug/ml reserpine efflux pump inhibitor; assay type: functional
Procedure, shortened: (§3)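 MICs were determined by BSAC agar doubling dilution in the presence of reserpine at 20 μg/ml. Strains were grown in BHI broth for 24 h at 37°C in 5% CO2, with R6 as control. Synergy was defined as an MIC drop of ≥2 dilutions with the inhibitor.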

Streptococcus pneumoniae [8] = test: Antibacterial activity against Streptococcus pneumoniae M314 overexpressing patA, patB and inactivated patA with single mutation by standardized agar doubling dilution method; assay type: functional; procedure, shortened: as §1
Streptococcus pneumoniae [9] = test: Antibacterial activity against wild-type Streptococcus pneumoniae R6 by standardized agar doubling dilution method in presence of 50 uM sodium orthovanadate efflux pump inhibitor
Streptococcus pneumoniae [10] = test: Antibacterial activity against Streptococcus pneumoniae M87A overexpressing patA, patB and inactivated patA with single mutation by standardized agar doubling dilution method in presence of 50 uM sodium orthovanadate efflux pump inhibitor; assay type: functional
Procedure, shortened: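 MICs were determined by BSAC agar doubling dilution in the presence of sodium orthovanadate at 50 μM. Cultures were grown in BHI broth for 24 h at 37°C in 5% CO2, with R6 as control. Synergy was defined as an MIC reduction of ≥2 dilutions with the inhibitor present.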

Streptococcus pneumoniae [11] = test: Antibacterial activity against Streptococcus pneumoniae M303 overexpressing patA, patB and inactivated patA with single mutation by standardized agar doubling dilution method; assay type: functional; procedure, shortened: as §1
Streptococcus pneumoniae [12] = test: Antibacterial activity against Streptococcus pneumoniae M298 overexpressing patA, patB and inactivated patA with single mutation by standardized agar doubling dilution method in presence of 50 uM sodium orthovanadate efflux pump inhibitor
Streptococcus pneumoniae [13] = test: Antibacterial activity against wild type Streptococcus pneumoniae R6 by standardized agar doubling dilution method in presence of 50 uM sodium orthovanadate efflux pump inhibitor; assay type: functional
Procedure, shortened: (§4)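 MIC by agar doubling dilution following BSAC guidelines. Strains grown in brain heart infusion broth 24 h at 37°C in 5% CO2. Where an efflux pump inhibitor applies, MIC redetermined with reserpine at 20 μg/ml or sodium orthovanadate at 50 μM. Synergy taken as a fall in MIC of ≥2 dilutions with inhibitor present. Dye resistance defined relative to R6 (both dyes ≥2 dilutions higher).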

Streptococcus pneumoniae [14] = test: Antibacterial activity against Streptococcus pneumoniae M46B overexpressing patA, patB and inactivated patB with single mutation by standardized agar doubling dilution method; assay type: functional; procedure, shortened: as §2
Streptococcus pneumoniae [15] = test: Antibacterial activity against Streptococcus pneumoniae M46A overexpressing patA, patB and inactivated patA with single mutation by standardized agar doubling dilution method; assay type: functional; procedure, shortened: as §2
Streptococcus pneumoniae [16] = test: Antibacterial activity against wild type Streptococcus pneumoniae M4 NCTC 7465 type 1 by standardized agar doubling dilution method in presence of 50 uM sodium orthovanadate efflux pump inhibitor; assay type: functional
Streptococcus pneumoniae [17] = test: Antibacterial activity against Streptococcus pneumoniae M306 overexpressing patA, patB and inactivated patB with single mutation by standardized agar doubling dilution method in presence of 20 ug/ml reserpine efflux pump inhibitor; assay type: functional; procedure, shortened: as §1
Streptococcus pneumoniae [18] = test: Antibacterial activity against fluoroquinolone, dye-resistant Streptococcus pneumoniae M297 overexpressing patA, patB by standardized agar doubling dilution method in presence of 20 ug/ml reserpine efflux pump inhibitor; assay type: functional; procedure, shortened: as §4
Streptococcus pneumoniae [19] = test: Antibacterial activity against fluoroquinolone-resistant Streptococcus pneumoniae by standardized agar doubling dilution method in presence of 50 uM sodium orthovanadate efflux pump inhibitor; assay type: functional; procedure, shortened: as §4
Streptococcus pneumoniae [20] = test: Antibacterial activity against Streptococcus pneumoniae M45B overexpressing patA, patB and inactivated patB with single mutation by standardized agar doubling dilution method in presence of 20 ug/ml reserpine efflux pump inhibitor; assay type: functional; procedure, shortened: as §3
Streptococcus pneumoniae [21] = test: Antibacterial activity against Streptococcus pneumoniae M302 overexpressing patA, patB and inactivated patA with single mutation by standardized agar doubling dilution method; assay type: functional; procedure, shortened: as §1
Streptococcus pneumoniae [22] = test: Antibacterial activity against Streptococcus pneumoniae M318 overexpressing patA, patB and inactivated patA with single mutation by standardized agar doubling dilution method; assay type: functional; procedure, shortened: as §2
Streptococcus pneumoniae [23] = test: Antibacterial activity against fluoroquinolone, dye-resistant Streptococcus pneumoniae M86 overexpressing patA, patB by standardized agar doubling dilution method; assay type: functional; procedure, shortened: as §4
Streptococcus pneumoniae [24] = test: Antibacterial activity against fluoroquinolone, dye-susceptible Streptococcus pneumoniae by standardized agar doubling dilution method; assay type: functional; procedure, shortened: as §4
Streptococcus pneumoniae [25] = test: Antibacterial activity against dye-resistant Streptococcus pneumoniae M46 DR overexpressing patA, patB by standardized agar doubling dilution method; assay type: functional; procedure, shortened: as §2
Streptococcus pneumoniae [26] = test: Antibacterial activity against fluoroquinolone, dye-resistant Streptococcus pneumoniae M297 overexpressing patA, patB by standardized agar doubling dilution method; assay type: functional; procedure, shortened: as §4
Streptococcus pneumoniae [27] = test: Antibacterial activity against Streptococcus pneumoniae M87B overexpressing patA, patB and inactivated patB with single mutation by standardized agar doubling dilution method in presence of 20 ug/ml reserpine efflux pump inhibitor; assay type: functional; procedure, shortened: as §3
Streptococcus pneumoniae [28] = test: Antibacterial activity against fluoroquinolone-resistant Streptococcus pneumoniae M83 FQ-R overexpressing patA, patB by standardized agar doubling dilution method in presence of 50 uM sodium orthovanadate efflux pump inhibitor; assay type: functional
Procedure, shortened: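 MIC by agar doubling dilution per BSAC guidelines; strains pregrown in brain heart infusion broth 24 h, 37°C, 5% CO2. MICs measured alone and with efflux pump inhibitors reserpine (20 μg/ml) or sodium orthovanadate (50 μM); synergy defined as ≥2-dilution MIC reduction in presence of inhibitor.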

CC[n+]1c(-c2ccccc2)c2cc(N)ccc2c2ccc(N)cc21.[Br-] [HOMIDIUM BROMIDE]
MIC (Streptococcus pneumoniae [1]): 0.5 µg/mL
MIC (Streptococcus pneumoniae [2]): 0.5 µg/mL
MIC (Streptococcus pneumoniae [3]): 16 µg/mL
MIC (Streptococcus pneumoniae [4]): 0.5 µg/mL
MIC (Streptococcus pneumoniae [5]): 0.5 µg/mL
MIC (Streptococcus pneumoniae [6]): 0.5 µg/mL
MIC (Streptococcus pneumoniae [7]): 0.5 µg/mL
MIC (Streptococcus pneumoniae [8]): 0.5 µg/mL
MIC (Streptococcus pneumoniae [9]): 0.12 µg/mL
MIC (Streptococcus pneumoniae [10]): 0.5 µg/mL
MIC (Streptococcus pneumoniae [11]): 1 µg/mL
MIC (Streptococcus pneumoniae [12]): 0.5 µg/mL
MIC (Streptococcus pneumoniae [13]): 0.1 µg/mL
MIC (Streptococcus pneumoniae [14]): 0.5 µg/mL
MIC (Streptococcus pneumoniae [15]): 0.5 µg/mL
MIC (Streptococcus pneumoniae [16]): 0.3 µg/mL
MIC (Streptococcus pneumoniae [17]): 0.5 µg/mL
MIC (Streptococcus pneumoniae [18]): 0.5 µg/mL
MIC90 (Streptococcus pneumoniae [19]): 0.5 µg/mL
MIC (Streptococcus pneumoniae [20]): 0.5 µg/mL
MIC (Streptococcus pneumoniae [21]): 0.5 µg/mL
MIC (Streptococcus pneumoniae [22]): 0.5 µg/mL
MIC (Streptococcus pneumoniae [23]): 4 µg/mL
MIC90 (Streptococcus pneumoniae [24]): 2 µg/mL
MIC (Streptococcus pneumoniae [25]): 16 µg/mL
MIC (Streptococcus pneumoniae [26]): 8 µg/mL
MIC (Streptococcus pneumoniae [27]): 0.5 µg/mL
MIC (Streptococcus pneumoniae [28]): 4 µg/mL

O=C(O)c1cn(C2CC2)c2cc(N3CCNCC3)c(F)cc2c1=O [CIPROFLOXACIN]
MIC (Streptococcus pneumoniae [1]): 1 µg/mL
MIC (Streptococcus pneumoniae [2]): 32 µg/mL
MIC (Streptococcus pneumoniae [3]): 4 µg/mL (≈ 12.1 µM)
MIC (Streptococcus pneumoniae [4]): 4 µg/mL
MIC (Streptococcus pneumoniae [5]): 2 µg/mL (≈ 6.04 µM)
MIC (Streptococcus pneumoniae [6]): 4 µg/mL
MIC (Streptococcus pneumoniae [7]): 8 µg/mL
MIC (Streptococcus pneumoniae [8]): 8 µg/mL (≈ 24.1 µM)
MIC (Streptococcus pneumoniae [9]): 0.25 µg/mL
MIC (Streptococcus pneumoniae [10]): 8 µg/mL
MIC (Streptococcus pneumoniae [11]): 2 µg/mL (≈ 6.04 µM)
MIC (Streptococcus pneumoniae [12]): 8 µg/mL
MIC (Streptococcus pneumoniae [13]): 0.1 µg/mL
MIC (Streptococcus pneumoniae [14]): 0.12 µg/mL (≈ 0.362 µM)
MIC (Streptococcus pneumoniae [15]): 0.12 µg/mL (≈ 0.362 µM)
MIC (Streptococcus pneumoniae [16]): 1 µg/mL
MIC (Streptococcus pneumoniae [17]): 4 µg/mL
MIC (Streptococcus pneumoniae [18]): 2 µg/mL
MIC90 (Streptococcus pneumoniae [19]): 2 µg/mL
MIC (Streptococcus pneumoniae [20]): 1 µg/mL
MIC (Streptococcus pneumoniae [21]): 4 µg/mL (≈ 12.1 µM)
MIC (Streptococcus pneumoniae [22]): 16 µg/mL (≈ 48.3 µM)
MIC (Streptococcus pneumoniae [23]): 2 µg/mL (≈ 6.04 µM)
MIC (Streptococcus pneumoniae [24]): 0.25 µg/mL (≈ 0.754 µM)
MIC90 (Streptococcus pneumoniae [24]): 0.25 µg/mL (≈ 0.754 µM)
MIC (Streptococcus pneumoniae [25]): 0.25 µg/mL (≈ 0.754 µM)
MIC (Streptococcus pneumoniae [26]): 8 µg/mL (≈ 24.1 µM)
MIC (Streptococcus pneumoniae [27]): 8 µg/mL
MIC (Streptococcus pneumoniae [28]): 1 µg/mL
